Bioassay records deposited in PubChem BioAssay by The Scripps Research Institute Molecular Screening Center.
M5 PAM: CHRM5 positive allosteric modulation | activation, % at 3 µM | P08912 | CHO-K1 hM5, Fluo-8 calcium, ACh EC20 PAM; 0% = ACh EC20, 100% = ACh EC100 | actives 0.3% (n = 360,000);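 active = activation above the run cutoff, the mean activation of all test compounds plus 3 SD, cut at about 18% in these data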
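System: CHO-K1 cell line with stable human muscarinic M5 receptor expression | Also added: EC20 acetylcholine as agonist stimulus | Compound: One concentration, 3 µM final (nominal) | Timing: Fluo-8 loading 80 min at 37 °C plus 30 min room temperature | Measured by: Fluo-8 calcium dye fluorescence, kinetic read | Read-out basis: % activation, ACh-normalized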
CHRM4 agonist: CHRM4 agonism in calcium assay; P08173; CHO-K1 hM4/Gqi5, Fluo-8 calcium fluorescence; vehicle 0%, full acetylcholine response 100%; activation, % at 3 µM; actives 0.14% (n = 360,000); AID 624127;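 active = activation above the run mean over all test wells plus 3 SD, cut at about 32% in these data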;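 also: peak over basal fluorescence ratio per well then scaled between controls; 0% = DMSO wells and 100% = acetylcholine at EC100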
Target sequence (P08173 whole entry, looked up): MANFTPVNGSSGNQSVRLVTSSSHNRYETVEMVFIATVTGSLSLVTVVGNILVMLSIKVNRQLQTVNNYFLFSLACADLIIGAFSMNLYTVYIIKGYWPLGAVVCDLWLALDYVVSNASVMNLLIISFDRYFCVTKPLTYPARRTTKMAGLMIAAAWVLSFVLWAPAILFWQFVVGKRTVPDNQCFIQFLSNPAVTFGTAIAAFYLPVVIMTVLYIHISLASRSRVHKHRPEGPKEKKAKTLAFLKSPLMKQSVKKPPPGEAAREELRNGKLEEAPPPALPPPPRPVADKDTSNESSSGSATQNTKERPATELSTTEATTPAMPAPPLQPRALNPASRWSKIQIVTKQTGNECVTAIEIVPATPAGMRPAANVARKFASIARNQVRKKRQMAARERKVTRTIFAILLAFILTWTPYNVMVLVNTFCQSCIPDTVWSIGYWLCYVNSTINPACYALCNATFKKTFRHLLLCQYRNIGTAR
M5 ag: agonists of human muscarinic M5 receptor (CHRM5); actives 0.19% (n = 360,000); P08912; activation, % at 3 µM; AID 624037; CHO-K1 hM5 cells, Fluo-8 calcium fluorescence; 0% DMSO wells, 100% maximal acetylcholine response;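 active = activation above the run's mean over test compounds plus 3 SD, cut at about 23% in these data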;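 also: signal is peak over basal fluorescence ratio across the kinetic read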
CHRM4 PAM: positive allosteric modulators of human muscarinic M4 receptor; CHO-K1 hM4/Gqi5, Fluo-8 calcium fluorescence, ACh EC20; 0% = ACh EC20, 100% = maximal ACh; actives 0.4% (n = 360,000); AID 624126; activation, % at 3 µM; P08173;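 active = activation above its plate's cutoff, the mean activation of sample wells plus 3 SD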
M4 antag: antagonists of human muscarinic M4 receptor (CHRM4) | CHO-hM4 cells, ACh EC80, Fluo-8 calcium fluorescence | actives 0.73% (n = 360,000) | inhibition, % at 3 µM;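 active = inhibition above its plate's cutoff, the mean inhibition of sample wells plus 3 SD, cut at about 27% in these data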;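 also: 0% = acetylcholine EC80 with DMSO and 100% = DMSO without agonist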
CHRM5 antagonist: CHRM5 antagonism in calcium assay. CHO-hM5 cells, Fluo-8 calcium fluorescence, ACh EC80. actives 0.59% (n = 360,000). AID 624040. inhibition, % at 3 µM;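 active = inhibition above a per-plate cutoff, the mean of that plate's test compounds plus 3 SD, cut at about 27% in these data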;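 also: 0% = acetylcholine EC80 with DMSO and 100% = DMSO without agonist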
* hit, by the source's call. Only some compounds are listed: those with a hit (about 1.8% of all), similar ones and a draw of the others.

SMILES	M5 PAM	CHRM4 agonist	M5 ag	CHRM4 PAM	M4 antag	CHRM5 antagonist
CC(C)CN(C(=O)COC(=O)CCCc1c[nH]c2ccccc12)c1c(N)n(Cc2ccccc2)c(=O)[nH]c1=O	-6	1	-2	-2	7	29*
CCN(CC(=O)Nc1c(F)cccc1F)C(=O)CCCN1C(=O)c2cccc3cccc(c23)C1=O	-3	1	1	0	-4	10
NC(=O)c1ccccc1OCc1nnc(-c2ccccc2Br)o1	-6	4	1	-3	1	2
O=C(OCC(=O)N1CCC(c2ccccc2)=N1)c1ccc(Cl)s1	5	1	-7	9	4	6
CCNC(=O)C1(C)CCN(C(=O)c2ccc(C)c(F)c2)C1 (stereo unspecified)	-3	1	1	6	3	10
CCC(C)N(C)Cc1cccc(C2(O)CCN(S(=O)(=O)c3ccc(F)c(C)c3)CC2)c1 (stereo unspecified)	-19	0	-8	-41	66*	20
CCOc1ccc(S(=O)(=O)N2CCN(C(=O)c3cc(C4CC4)nn3-c3ccccc3)CC2)cc1	-27	7	-8	-14	-3	7
CN(C)C(C)(C)C#CCC(c1ccccc1)c1ccccc1	-20	3	-8	-17	38*	46*
CC1CC(C)(C)OC(C[N+]2(C)CCCCC2)O1 (stereo unspecified)	-33	0	-20	-46	37*	31*
COc1ccc(Cl)cc1NC(=O)CN(C)C(=O)Cn1cnnn1	-8	0	0	-4	3	20
COc1ccc(N(CC(=O)NCCc2ccccc2)C(=O)c2csnn2)cc1OC	2	0	0	4	-1	2
C(#Cc1ccccc1)C[N+]1(CC#Cc2cccc3ccccc23)CCCC1	-20	1	-10	-14	5	29*
CC(Oc1ccc(Cl)cc1)C(=O)Nc1ccc(S(=O)(=O)N2CCOCC2)cc1 (stereo unspecified)	-9	53*	38*	-11	7	15
Cn1c(=O)c2[nH]c(-c3ccc(S(=O)(=O)O)cc3)nc2n(C)c1=O	-20	1	68*	-4	-1	-1
Cc1cc(C)n(-c2nnc(C)n2/N=C/c2cc(Br)ccc2OCc2ccccc2)n1	-6	1	-8	-11	26*	4
O=C(CC1C(=O)NCCN1Cc1ccc(F)cc1)NC1CCCCCCC1 (stereo unspecified)	-4	2	-7	-15	45*	-1
COc1ccc(NC(=O)c2ccc3c(c2)OCO3)cc1Cl	29*	4	1	5	-9	-3
Cc1cc(C)[n+](-c2ccc(C(C)C)cc2)c2[nH]c(=O)[nH]c(=O)c12	-9	0	-7	-33	41*	-1
N#Cc1cc(C(=O)c2ccccc2O)cn(-c2nccs2)c1=O	-21	71*	68*	-16	36*	28*
COc1ccnc(Oc2ccccc2)c1C(=O)N/C=N/OCc1ccc(F)cc1Cl	-16	35*	6	-13	20	14
COc1ccc(C(=O)/C=C2/C(=O)Nc3ccccc32)c(OC)c1	-2	9	6	-15	29*	13
O=C(Oc1cccc2cccnc12)c1ccc(N2C(=O)C3C4CCC(C4)C3C2=O)cc1 (stereo unspecified)	7	1	2	26*	10	2
CCCCN(C(=O)C(C)N1C(=O)c2ccccc2C1=O)c1c(N)n(CCCC)c(=O)[nH]c1=O (stereo unspecified)	-3	0	1	7	4	4
COc1ccccc1CCNC(=O)CCn1c(=O)oc2ccccc21	-3	0	1	3	-8	-1
CC(=NNc1nc2ccccc2o1)c1cc2ccccc2cn1	-16	11	8	0	33*	28*
SMILES	M5 PAM	CHRM4 agonist	M5 ag	CHRM4 PAM	M4 antag	CHRM5 antagonist
C/C(=N\Nc1nc2ccccc2s1)c1ccc(Br)s1	-5	-1	-1	-8	2	9
CCN(CC)C1=CC2=CC(=C(C#N)C#N)CCC2CC1 (stereo unspecified)	-23	210*	384*	-21	42*	61*
S=C(NCc1ccncc1)Nc1cccc(Cl)c1	-4	5	3	5	0	12
CC(OC(=O)c1ccc(OCC2CCCO2)cc1)C(=O)N(C)Cc1ccccc1 (stereo unspecified)	-6	5	3	0	9	16
CCOc1ccc(Nc2ncnc3c2cnn3C)cc1	4	0	3	-2	3	3
Oc1ccc(Nc2nc(-c3ccccc3)nc3ccccc23)cc1	-10	7	-3	-2	5	7
CC1=NOC(=O)/C1=C\c1ccc(-c2ccc(Br)cc2)o1	-17	10	-5	-11	34*	31*
O=C(C[C@@H]1C/C=C\CCC(=O)OC[C@H](Cc2ccccc2)NC1=O)N[C@@H](CO)Cc1ccccc1	-1	1	0	-4	4	13
CCOC(=O)N1CCC(N2C(=O)c3ccc(C(=O)NCc4ccc(F)cc4)cc3C2=O)CC1	-2	1	2	3	-3	0
CC1CCCCN1C(=O)CSc1nc(N)nc(N)n1 (stereo unspecified)	-4	1	0	26*	-6	10
C=C(C)COc1ccc(-c2ncnc(C(F)(F)F)c2-c2ccccc2)c(O)c1	-14	3	-6	-12	27*	17
CS(=O)(=O)c1ccc(Cl)c(NC(=O)COC(=O)Cc2c[nH]c3ccccc23)c1	-2	8	3	2	2	6
COC(=O)[C@]1(C)CCC[C@@]2(C)C3CC[C@@]4(C)C[C@]3(CCC21)CC4=NO (stereo partly specified)	6	-1	0	-4	9	10
O=C(NCc1cccc(C(F)(F)F)c1)c1ccc2sc([C@H]3C[C@H](O)[C@@H](CO)O3)nc2c1	-2	1	1	-4	0	9
CC(C)C[C@H]1CNC(=S)N1CC1CCN(CCC23CC4CC(CC(C4)C2)C3)CC1	-19	3	-3	-16	67*	49*
CC1=C(C)CC(C(=O)NC2CCN(C(C)C)CC2)C(C(=O)O)C1 (stereo unspecified)	-14	1	-8	-13	24	37*
Cc1ccccc1SCC(=O)OCC(=O)Nc1sccc1C(N)=O	-19	19	9	-12	31*	40*
Fc1ccc(-n2c(-c3cc(C4CC4)[nH]n3)n[nH]c2=S)cc1Cl	19*	1	3	12	-1	-20
CC(C)CNC(=S)NNC(=O)c1ccco1	12	1	0	38*	3	-6
Cc1cccc(-n2c(C)cc(/C=C3\C(=N)N4N=C(CC(C)C)SC4=NC3=O)c2C)c1	-6	0	-8	-8	3	5
